“And” between values parts separate entries of the source, which are not always exact repeats. Equal values may be shown once.
Columns and labels:
Gram-negative strains = assay: Broth microdilution, Gram-negative strains taken together; format: cell-based
A. baumannii NCTC 13420 = assay: Broth microdilution MIC/MBC, A. baumannii; format: cell-based, Acinetobacter baumannii; conditions: for MIC A. baumannii NCTC 13420: value before the parentheses, two values = two repeats; for MBC A. baumannii NCTC 13420: value in parentheses
E. faecium ATCC 700221 = assay: Broth microdilution MIC/MBC, E. faecium; format: cell-based, Enterococcus faecium; conditions: for MIC E. faecium ATCC 700221: value before the parentheses, two values = two repeats; for MBC E. faecium ATCC 700221: value in parentheses
Outline: (§1)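 CLSI broth microdilution in cation-adjusted Mueller–Hinton broth. Log-phase cultures were diluted to 7.5 × 10^5 CFU/mL, then mixed 1:1 with 2-fold serial dilutions of gold complexes from DMSO or water stocks, in triplicate, and held 37 °C, 18 h, static. MIC: lowest concentration giving >90% inhibition by OD600 against medium-only and bacteria-only wells. […] E. coli ATCC 25922 quality control was checked each run with ciprofloxacin and […].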

S. aureus JE2 (USA300) = assay: Broth microdilution MIC/MBC, S. aureus; format: cell-based, Staphylococcus aureus; conditions: for MBC S. aureus JE2 (USA300): value in parentheses; for MIC S. aureus JE2 (USA300): value before the parentheses, two values = two repeats
Outline: as §1

Log P determination = conditions: n-octanol/water, Au by FAAS
[1] = system: K. pneumoniae ATCC 700603; assay: Broth microdilution MIC/MBC, K. pneumoniae; format: cell-based, Klebsiella pneumoniae; conditions: for MIC K. pneumoniae ATCC 700603: value before the parentheses, two values = two repeats; for MBC K. pneumoniae ATCC 700603: value in parentheses
Outline: as §1

E. coli ATCC 25922 = assay: Broth microdilution MIC/MBC, E. coli; format: cell-based, Escherichia coli; conditions: for MIC E. coli ATCC 25922: value before the parentheses, two values = two repeats; for MBC E. coli ATCC 25922: value in parentheses
Outline: as §1

E. cloacae NCTC 13405 = assay: Broth microdilution MIC/MBC, E. cloacae; format: cell-based, Enterobacter cloacae; conditions: for MIC E. cloacae NCTC 13405: value before the parentheses, two values = two repeats; for MBC E. cloacae NCTC 13405: value in parentheses
Outline: as §1

P. aeruginosa NCTC 13437 = assay: Broth microdilution MIC/MBC, P. aeruginosa; format: cell-based, Pseudomonas aeruginosa; conditions: value before the parentheses; two values = two repeats
Outline: as §1

Row | Compound | activity toward Gram-negative strains (in words) (Gram-negative strains) | MIC A. baumannii NCTC 13420 (A. baumannii NCTC 13420) | MIC E. faecium ATCC 700221 (E. faecium ATCC 700221) | MBC E. faecium ATCC 700221 (E. faecium ATCC 700221) [µM] | MIC S. aureus (S. aureus JE2 (USA300)) | MBC S. aureus JE2 (USA300) (S. aureus JE2 (USA300)) [µM] | fold enhancement of activity over auranofin, S. aureus (S. aureus JE2 (USA300); vs auranofin) | log P (Log P determination) | MIC K. pneumoniae ATCC 700603 [1] [µM] | MIC E. coli ATCC 25922 (E. coli ATCC 25922) [µM] | MIC E. cloacae NCTC 13405 (E. cloacae NCTC 13405) | MIC P. aeruginosa NCTC 13437 (P. aeruginosa NCTC 13437) [µM] | MBC A. baumannii NCTC 13420 (A. baumannii NCTC 13420) [µM] | MIC S. aureus JE2 (USA300) (S. aureus JE2 (USA300)) | MBC K. pneumoniae ATCC 700603 [1] [µM] | MBC E. coli ATCC 25922 (E. coli ATCC 25922) [µM] | MBC E. cloacae NCTC 13405 (E. cloacae NCTC 13405)
1 | CC[P+](CC)(CC)[Au-][S]c1ccc([N+](=O)[O-])cc1 [Compound 19, (4-Nitrobenzenethiolato)(triethylphosphine) Gold(I)] | completely inactive | >546 µM | 0.06 µM and 0.1 µM | 0.5 | in the nanomolar range | 0.02 | up to 10 | >3.28 | >546 | >546 | >546 µM | >546 | – | – | – | – | –
2 | CC[PH](CC)(CC)[Au][S]c1ccc(C(F)(F)F)cc1 [Compound 20, (4-(Trifluoromethyl)benzenethiolato)(triethylphosphine) Gold(I)] | completely inactive | 520 µM | 0.02 µM | 0.2 | – | 0.2 | – | >3.18 | >520 | >520 | >520 µM | >520 | > 520 | – | – | – | –
3 | FC(F)(F)c1ccc(P(c2ccc(C(F)(F)F)cc2)c2ccc(C(F)(F)F)cc2)cc1.[Cl][Au] [Compound 30, (Tris(4-trifluoromethylphenyl)phosphine)gold Chloride] | – | >366 µM | >366 µM | – | – | 11 | – | >3.94 | >366 | >366 | >366 µM | >366 | – | – | – | – | –
4 | CCCC[P+](CCCC)(CCCC)[Au-][S][C@@H]1OC(COC(C)=O)[C@@H](OC(C)=O)[C@H](OC(C)=O)C1OC(C)=O (stereo partly drawn) [Compound 32, (2,3,4,6-Tetra-O-acetyl-1-thio-β-D-glucopyranosato)(tri-n-butylphosphine) Gold(I)] | completely diminished the activity | 84 µM | 3 µM and 5 µM | 3 | – | 3 | – | >4.32 | >336 | >336 | >336 µM | >336 | > 336 | 3 µM | – | – | –
5 | CC(=O)OCC1O[C@@H]([S][Au-][P+](c2ccccc2)(c2ccccc2)c2ccccc2)C(OC(C)=O)[C@@H](OC(C)=O)[C@@H]1OC(C)=O (stereo partly drawn) [Compound 33, (2,3,4,6-Tetra-O-acetyl-1-thio-β-D-glucopyranosato)-(triphenylphosphine) Gold(I)] | – | >311 µM | 5 µM | 5 | – | 2 | – | >3.87 | >311 | >311 | >311 µM | >311 | – | 1 µM and 2 µM | – | – | –
6 | COc1ccc([P+]([Au-][S][C@@H]2OC(COC(C)=O)[C@@H](OC(C)=O)[C@H](OC(C)=O)C2OC(C)=O)(c2ccc(OC)cc2)c2ccc(OC)cc2)cc1 (stereo partly drawn) [Compound 34, (2,3,4,6-Tetra-O-acetyl-1-thio-β-D-glucopyranosato)(tris(4-methoxyphenyl)phosphine) Gold(I)] | – | >281 µM | 2 µM and 4 µM | 4 | – | 2 | – | >3.03 | >281 | >281 | >281 µM | >281 | – | 1 µM | – | – | –
7 | CC(=O)OCC1O[C@@H]([S][Au-][P+](c2ccc(F)cc2)(c2ccc(F)cc2)c2ccc(F)cc2)C(OC(C)=O)[C@@H](OC(C)=O)[C@@H]1OC(C)=O (stereo partly drawn) [Compound 35, (2,3,4,6-Tetra-O-acety/-1-thio-β-D-glucopyranosato)(tris(4-fluorophenyl)phosphine) Gold(I)] | – | >292 µM | – | 5 | – | 2 | – | >3.04 | >292 | >292 | >292 µM | >292 | – | 1 µM | – | – | –
8 | CC(=O)OCC1O[C@@H]([S][Au-][P+](c2ccc(C(F)(F)F)cc2)(c2ccc(C(F)(F)F)cc2)c2ccc(C(F)(F)F)cc2)C(OC(C)=O)[C@@H](OC(C)=O)[C@@H]1OC(C)=O (stereo partly drawn) [Compound 36, (2,3,4,6-Tetra-O-acetyl-1-thio-β-D-glucopyranosato)(tris(4-(trifluoromethyl)phenylphosphine)) Gold(I)] | – | >249 µM | 31 µM | 62 | – | 8 | – | >3.55 | >249 | >249 | >249 µM | >249 | – | 4 µM | – | – | –
9 | C[PH](C)(C)[Au][S]C1OC(CO)C(O)C(O)C1O [Compound 37, (1-Thio-β-D-glucopyranosato)(trimethylphosphine) Gold(I)] | – | – | 0.3 µM and 0.5 µM | 0.5 | – | 1 | – | −1.63 | 34 | 9 | – | >547 | 17 | 0.3 µM and 0.5 µM | 34 | 9 | 17 µM
10 | C[PH](C)(C)[Au][S]C1OC(CO)C(O)C(O)C1O [Compound 38, (1-Thioβ-D-galatopyranosato)(trimethylphosphine) Gold(I)] | – | 17 µM and 9 µM | 0.3 µM and 0.5 µM | 0.5 | – | 0.3 | – | −1.88 | 34 | 9 | 4.5 µM and 4 µM | >547 | 17 | 0.3 µM | 34 | 9 | 4.5 µM and 4 µM
11 | CC(=O)NC1C([S][Au][PH](C)(C)C)OC(CO)C(O)C1O [Compound 39, (2-Acetamido-2-deoxy-1-thio-β-D-glucopyranosato)-(trimethylphosphine) Gold(I)] | – | 16 µM and 8 µM | – | 0.5 | – | 0.5 | – | −2.03 | 31 | – | 8 µM and 16 µM | >503 | 16 | 0.5 µM | 126 | 31 | 16 µM

— paper PMC7941214 (Journal of medicinal chemistry, 2019)
